# Source: ChEMBL document CHEMBL1177638, “Synthesis of pyrrolo[3,2-h]quinolinones with good photochemotherapeutic activity and no DNA damage” (Bioorg Med Chem, 2010)
# Active and inactive are the calls of the source. No cut-off for these calls is given here.
# What was measured:
# [1] = tested on: Jurkat; assay: Induction of apoptosis in human Jurkat cells assessed as lysosomal dysfunction at 2.5 uM after 2 hrs post-irradiation with 2.5 J/cm'2 using acridine orange dye by flow cytometry; type: functional
# Procedure, shortened: (§1)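 Jurkat cells were irradiated (2.5 J/cm² UV-A) with the compound and collected 2 or 4 h later. They were resuspended in RPMI-1640 containing acridine orange 1 µM. Intact-lysosome cells were scored by red fluorescence on flow cytometry. Values are means ± SD of at least three independent experiments.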
# [2] = tested on: Jurkat; assay: Induction of apoptosis in human Jurkat cells assessed as induction of loss of membrane potential at 2.5 uM after 4 hrs post irradiation with 20 J/cm'2 using JC1 staining by FACS; type: functional
# Procedure, shortened: (§2)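 JC-1 probe at 1 µg/mL in HBSS was added to Jurkat cells spun down 2 or 4 h after UV-A irradiation with the compound. Green (FL1) and orange (FL2) fluorescence were read by flow cytometry, ≥10,000 events per sample. Values are means ± SD of at least three independent experiments.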
# [3] = tested on: Jurkat; assay: Induction of apoptosis in human Jurkat cells assessed as increase in mitochondrial ROS production at 2.5 uM after 6 hrs post-irradiation with 2.5 J/cm'2 by FACS analysis; type: functional
# Procedure, shortened: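 Jurkat cells were collected 6 h after UV-A irradiation (2.5 J/cm²) with the compound and resuspended in HBSS with hydroethidine 2.5 µM or DCFDA 5 µM. They were incubated at 37 °C for 15 or 30 min. Flow cytometry used 488 nm excitation, with emission at 620 nm (HE) or 530 nm (DCF), acquiring ≥10,000 events. Values are means ± SD of three independent experiments.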
# [4] = tested on: K562; assay: Phototoxicity against human K562 cells irradiated with 3.75 J/cm'2 after 72 hrs by MTT assay; type: functional, cell-based; details: K562, light or radiation study
# Procedure, shortened: (§3)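 Cells were seeded at 8 × 10³ and preincubated 18 h at 37 °C, 5% CO₂. Jurkat and K-562 grew in RPMI-1640, MCF-7 and NCTC-2544 in DMEM, and LoVo in Ham's F12, all with 10% FBS plus penicillin and streptomycin. Compounds in DMSO were diluted in HBSS, pH 7.2 (range 20–0.31; DMSO ≤1%) and applied 30 min at 37 °C. Wells were then UV-A irradiated (365 nm; 2.5 or 3.75 J/cm²), medium was replaced, and MTT was read after 72 h.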
# [5] = tested on: Jurkat; assay: Induction of lipid peroxidation in human Jurkat cells irradiated with 2.5 J/cm'2 assessed as increase in malondialdehyde production after 24 hrs by TBARS assay relative to untreated control; type: functional, cell-based
# Procedure, shortened: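 Jurkat cells (500,000) were irradiated (2.5 J/cm²) with compound present and incubated 24 h. Supernatant was kept with BHT, and cells were lysed in 1% SDS, with protein measured by the Peterson method. Malondialdehyde was measured by thiobarbituric acid reaction (fluorescence, 553 nm) against a 1,1,3,3-tetraethoxypropane standard curve. Results are given as nmol TBARS normalized to protein.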
# [6] = Phototoxicity against human sNCTC-2544 cells irradiated with 2.5 J/cm'2 after 72 hrs by MTT assay; type: functional, cell-based; details: NCTC-2544, light or radiation study; procedure, shortened: as §3
# [7] = tested on: Jurkat; assay: Cell cycle arrest in human Jurkat cells assessed as accumulation in S phase at 1 uM irradiated with 20 J/cm'2 after 24 hrs by flow cytometry; type: functional
# Procedure, shortened: (§4)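 Exponentially growing Jurkat cells (5 × 10⁵) were irradiated with compound present. Drug was removed, and cells were kept 24 h in RPMI-1640, fixed in ice-cold 70% ethanol, and treated overnight with RNAse (10 KU/mL) in PBS. Cells were stained with propidium iodide and run on a flow cytometer, with DNA content reported as the fraction of cells in each cycle phase.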
# [8] = tested on: Jurkat; assay: Induction of apoptosis in human Jurkat cells assessed as lysosomal dysfunction at 1 uM after 2 hrs post-irradiation with 2.5 J/cm'2 using acridine orange dye by flow cytometry; type: functional
# Procedure, shortened: (§5)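 Jurkat cells were irradiated (2.5 J/cm²) with compound present and collected at 2 and 4 h. They were resuspended in RPMI-1640 containing acridine orange, and the percentage of red-fluorescent cells (intact lysosomes) was scored by flow cytometry. Values are mean ± SD of at least three independent experiments.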
# [9] = tested on: K562; assay: Phototoxicity against human K562 cells irradiated with 2.5 J/cm'2 after 72 hrs by MTT assay; type: functional, cell-based; details: K562, light or radiation study; procedure, shortened: as §3
# [10] = Photodamaging activity to bovine serum albumin irradiated with 2.5 J/cm'2 UV light assessed as increase in carbonyl content; type: physicochemical; details: cattle
# Procedure, shortened: (§6)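 BSA or RNase A at 2 mg/mL in phosphate buffer was irradiated with the compound in a quartz cuvette for various times. Carbonyl content was measured spectrophotometrically after 2,4-dinitrophenylhydrazine derivatization.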
# [11] = tested on: MCF7; assay: Phototoxicity against human MCF7 cells irradiated with 3.75 J/cm'2 after 72 hrs by MTT assay; type: functional, cell-based; details: MCF7, light or radiation study; procedure, shortened: as §3
# [12] = tested on: Jurkat; assay: Induction of apoptosis in human Jurkat cells assessed as induction of loss of membrane potential at 2.5 uM after 2 hrs post-irradiation with 20 J/cm'2 by flow cytometry; type: functional; procedure, shortened: as §2
# [13] = tested on: Jurkat; assay: Induction of apoptosis in human Jurkat cells assessed as induction of loss of membrane potential at 2.5 uM after 2 hrs post-irradiation with 20 J/cm'2 using JC1 staining by FACS; type: functional; procedure, shortened: as §2
# [14] = tested on: Jurkat; assay: Induction of apoptosis in human Jurkat cells assessed as lysosomal dysfunction at 2.5 uM after 4 hrs post-irradiation with 2.5 J/cm'2 using acridine orange dye by flow cytometry; type: functional; procedure, shortened: as §1
# [15] = tested on: Jurkat; assay: Induction of apoptosis in human Jurkat cells assessed as increase in mitochondrial ROS production at 1 uM after 6 hrs post-irradiation with 2.5 J/cm'2 by FACS analysis; type: functional
# Procedure, shortened: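 Jurkat cells were irradiated (2.5 J/cm²) with compound present and collected 6 h later. They were resuspended in HBSS with hydroethidine and DCFDA (2.5 and 5, respectively) and held at 37 °C for 15 or 30 min. Flow cytometry used 488 nm excitation, reading 620 nm for HE and 530 nm for DCF, with at least 10,000 events. Values are mean ± SD, three independent experiments.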
# [16] = tested on: Jurkat; assay: Phototoxicity against human Jurkat cells irradiated with 2.5 J/cm'2 after 72 hrs by MTT assay; type: functional, cell-based; details: light or radiation study; procedure, shortened: as §3
# [17] = tested on: Nucleic Acid; assay: Binding affinity to UV irradiated pBR322 assessed as strand break by electrophoresis; type: nucleic-acid assay; details: Escherichia coli
# Procedure, shortened: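 Plasmid irradiated with the compound. Aliquots were then incubated at 37 °C with Fpg or Endo III. Bands were quantified densitometrically and supercoiled (Form I) and open circular (Form II) fractions were calculated.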
# [18] = tested on: MCF7; assay: Phototoxicity against human MCF7 cells irradiated with 2.5 J/cm'2 after 72 hrs by MTT assay; type: functional, cell-based; details: MCF7, light or radiation study; procedure, shortened: as §3
# [19] = Phototoxicity against human sNCTC-2544 cells irradiated with 3.75 J/cm'2 after 72 hrs by MTT assay; type: functional, cell-based; details: NCTC-2544, light or radiation study; procedure, shortened: as §3
# [20] = tested on: LoVo; assay: Phototoxicity against human LoVo cells irradiated with 3.75 J/cm'2 after 72 hrs by MTT assay; type: functional, cell-based; details: light or radiation study; procedure, shortened: as §3
# [21] = tested on: Jurkat; assay: Cell cycle arrest in human Jurkat cells assessed as accumulation in G1 phase at 1 uM irradiated with 25 J/cm'2 after 24 hrs by flow cytometry
# [22] = tested on: LoVo; assay: Phototoxicity against human LoVo cells irradiated with 2.5 J/cm'2 after 72 hrs by MTT assay; type: functional, cell-based; details: light or radiation study; procedure, shortened: as §3
# [23] = tested on: Jurkat; assay: Induction of apoptosis in human Jurkat cells assessed as lysosomal dysfunction at 1 uM after 4 hrs post-irradiation with 2.5 J/cm'2 using acridine orange dye by flow cytometry; type: functional; procedure, shortened: as §5
# [24] = tested on: Nucleic Acid; assay: Binding affinity to salmon testes DNA assessed as intercalation by linear dichroism experiment; type: nucleic-acid assay; details: Salmonidae
# Procedure, shortened: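 Salmon testes DNA was mixed with compound at [Drug]/[DNA] ratios of 0, 0.02 and 0.04 in 10 mM phosphate buffer, pH 7.2. Samples were oriented in a rotating cylindrical flow cuvette (0.14 cm path, 800 rpm), and linear dichroism spectra were recorded over roughly 250–450 nm.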
# [25] = tested on: Jurkat; assay: Cell cycle arrest in human Jurkat cells assessed as accumulation in subG1 phase at 1 uM irradiated with 20 J/cm'2 after 24 hrs by flow cytometry; type: functional; procedure, shortened: as §4
# [26] = tested on: Jurkat; assay: Induction of apoptosis in human Jurkat cells assessed as induction of loss of membrane potential at 2.5 uM after 4 hrs post-irradiation with 20 J/cm'2 by flow cytometry; type: functional; procedure, shortened: as §2
# [27] = tested on: Jurkat; assay: Cell cycle arrest in human Jurkat cells assessed as accumulation in G2/M phase at 1 uM irradiated with 25 J/cm'2 after 24 hrs by flow cytometry
# [28] = Photodamaging activity to ribonuclease irradiated with 2.5 J/cm'2 UV light assessed as increase in carbonyl content; type: physicochemical; procedure, shortened: as §6
# [29] = tested on: Jurkat; assay: Induction of apoptosis in human Jurkat cells assessed as induction of loss of membrane potential at 1 uM after 2 hrs post-irradiation with 20 J/cm'2 by flow cytometry; type: functional
# Procedure, shortened: (§7)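 Irradiated Jurkat cells treated with compound were collected 2 and 4 h after irradiation and resuspended in HBSS containing JC-1. Green (FL1) and orange (FL2) fluorescence were read by flow cytometry, with at least 10,000 events per sample. Values are mean ± SD of at least three independent experiments.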
# [30] = tested on: Jurkat; assay: Induction of apoptosis in human Jurkat cells assessed as induction of loss of membrane potential at 1 uM after 2 hrs post-irradiation with 20 J/cm'2 using JC1 staining by FACS; type: functional; procedure, shortened: as §7
# [31] = tested on: Jurkat; assay: Induction of apoptosis in human Jurkat cells assessed as phosphatidylserine esposure after 2 hrs using annexin-V FITC and PI staining by flow cytometry; type: functional, cell-based
# Procedure, shortened: (§8)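 Jurkat cells (100,000) were irradiated (2.5 J/cm²) with compound present and centrifuged 30 min, 1 h or 2 h later. They were stained with Annexin V-FITC/PI for 15 min in the dark, and FITC (FL1) and PI (FL3) were read by flow cytometry, with at least 10,000 events. Cells were classed as intact, early apoptotic, late apoptotic/necrotic or necrotic. Values are the mean of three experiments.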
# [32] = tested on: Jurkat; assay: Induction of apoptosis in human Jurkat cells assessed as induction of loss of membrane potential at 1 uM after 4 hrs post-irradiation with 20 J/cm'2 by flow cytometry; type: functional; procedure, shortened: as §7
# [33] = tested on: Jurkat; assay: Phototoxicity against human Jurkat cells irradiated with 3.75 J/cm'2 after 72 hrs by MTT assay; type: functional, cell-based; details: light or radiation study; procedure, shortened: as §3
# [34] = tested on: Jurkat; assay: Induction of apoptosis in human Jurkat cells assessed as induction of loss of membrane potential at 1 uM after 4 hrs post irradiation with 20 J/cm'2 using JC1 staining by FACS; type: functional; procedure, shortened: as §7
# [35] = tested on: Jurkat; assay: Induction of apoptosis in human Jurkat cells assessed as phosphatidylserine esposure after 30 mins using annexin-V FITC and PI staining by flow cytometry; type: functional, cell-based; procedure, shortened: as §8
SMILES,Activity [3],IC50 [4],Activity [5],IC50 [6],Activity [7],Activity [8],IC50 [9],IC50 [11],Activity [15],IC50 [16],IC50 [18],IC50 [19],IC50 [20],Activity [21],IC50 [22],Activity [23],Activity [24],Activity [25],Activity [27],Activity [29],other results
O=c1ccc2ccc3occc3c2o1 [ANGELICIN],15.82%,1 µM,Dose-dependent effect,4.2 µM,46.7%,9.82%,1.2 µM,1.5 µM,Active,1 µM,4.4 µM,0.9 µM,1.5 µM,12.3%,3.6 µM,6.63%,Active,30.8%,10.2%,–,Activity [1]: 15.03%; Activity [2]: 58.8%; Activity [10]: Active; Activity [12]: 1.08%; Activity [13]: 98.92%; Activity [14]: 50.85%; Activity [17]: Active; Activity [26]: 41.2%; Activity [28]: Active
CCOC(=O)c1cc2c(n1Cc1ccccc1)-c1[nH]c(=O)c(S(=O)(=O)c3ccccc3)cc1CC2,Active,0.6 µM,Dose-dependent effect,1.1 µM,8.2%,29.76%,0.9 µM,0.8 µM,24.4%,0.8 µM,0.9 µM,1 µM,0.8 µM,16.1%,0.9 µM,55.82%,inactive,68.5%,7.2%,24.26%,Activity [30]: 75.74%; Activity [31]: Active; Activity [32]: 67.18%; IC50 [33]: 0.6 µM; Activity [34]: 32.82%
CCOC(=O)c1cc2c(n1C)-c1[nH]c(=O)c(S(=O)(=O)c3ccccc3)cc1CC2,–,0.9 µM,Dose-dependent effect,1.2 µM,6.6%,29.72%,1 µM,1 µM,0.7%,0.7 µM,1.2 µM,1.1 µM,1 µM,16.1%,1.1 µM,36.97%,inactive,63.3%,14%,1.3%,Activity [30]: 98.68%; Activity [35]: Active; Activity [32]: 5.14%; IC50 [33]: 0.5 µM; Activity [34]: 94.8%
CCOC(=O)c1cc2c(n1Cc1ccc(OC)cc1)-c1[nH]c(=O)c(S(=O)(=O)c3ccccc3)cc1CC2,Active,0.9 µM,Dose-dependent effect,1.9 µM,6.1%,58.5%,1 µM,1.3 µM,79.08%,0.8 µM,1.6 µM,1.6 µM,1 µM,12.6%,1.1 µM,63.16%,inactive,74.7%,6.6%,44.43%,Activity [30]: 55.57%; Activity [31]: Active; Activity [32]: 47.07%; IC50 [33]: 0.7 µM; Activity [34]: 25.86%
